# Reference: ChEMBL document CHEMBL1125771, “Synthesis, activation, and cytotoxicity of aldophosphamide analogues” (J Med Chem, 1991)
# Assays:
# L1210 [1] = assay: In vivo antitumor activity against intraperitoneal murine wild type L1210 Leukemia cells at 510 umol/kg; assay type: functional, Mus musculus
# L1210 [2] = assay: In vivo antitumor activity against intraperitoneal murine wild type L1210 Leukemia cells at 170 umol/kg; assay type: functional, Mus musculus
# L1210 [3] = assay: In vivo antitumor activity against intraperitoneal murine wild type L1210 Leukemia cells at 340 umol/kg; assay type: functional, Mus musculus
# L1210 [4] = assay: In vitro antitumor activity against cyclophosphamide-resistant L1210/CP cells; assay type: functional, Mus musculus
# How it was run: (§1)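 Clonogenic survival assay in wild-type or cyclophosphamide-resistant L1210 and P388 cells with 1-h drug exposure. LC99 is the concentration that lowers colony formation to 1% of control. It comes from linear regression of log surviving fraction vs concentration over the linear portion, using at least three determinations. Standard errors are within ±10%.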
# L1210 [5] = assay: In vitro antitumor activity against wild-type L1210/0 cells; assay type: functional, Mus musculus; how it was run: as §1
# L1210 [6] = assay: Ratio of resistance factor LC99 […] to that of LC99 […]; assay type: functional, Mus musculus
# How it was run: (§2)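 Resistance factor is LC99 in the cyclophosphamide-resistant line divided by LC99 in the wild-type line. Each LC99 is from a clonogenic assay with 1-h drug exposure: the concentration that reduces colonies to 1% of control, by linear regression of log survival vs concentration from at least three determinations.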
# P388 [7] = assay: In vitro antitumor activity against cyclophosphamide-resistant P388/CP cells; assay type: functional, Mus musculus; how it was run: as §1
# P388 [8] = assay: In vitro antitumor activity against wild-type P388/0 cells; assay type: functional, Mus musculus; how it was run: as §1
# P388 [9] = assay: Ratio of resistance factor LC99 […] to that of LC99 […]; assay type: functional, Mus musculus; how it was run: as §2
# [10] = Hydrolysis rate constant at pH 7.4 and 50 mM HEPES buffer; assay type: ADME
# How it was run: (§3)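 Spectrophotometric hydrolysis assay of model perhydrooxazines at 37 °C. Buffer strength was varied by mixing a stock of 0.25 M HEPES, phenol red (10 mg/100 mL) and KCl (μ = 0.20) with a matching stock that lacked HEPES. Substrate was added in DMSO (1:4 v/v) at a perhydrooxazine:buffer molar ratio of 0.1, with DMSO in the reference cell. The phenol red absorbance rise at 560 nm was read over 1 h. k came from the slope of ln(A∞ − At) vs time.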
# [11] = Hydrolysis rate constant at pH 7.4 and 12.5 mM HEPES buffer; assay type: ADME; how it was run: as §3
# [12] = Hydrolysis rate constant at pH 7.4 and 25 mM HEPES buffer; assay type: ADME; how it was run: as §3
# [13] = Hydrolysis rate constant at pH 7.8 and 25 mM HEPES buffer; assay type: ADME; how it was run: as §3
# [14] = Hydrolysis rate constant at pH 6.8 and 25 mM HEPES buffer; assay type: ADME; how it was run: as §3
# [15] = Hydrolysis rate constant at pH 7 and 25 mM HEPES buffer; assay type: ADME; how it was run: as §3
SMILES,T/C (L1210 [1]),T/C (L1210 [2]),T/C (L1210 [3]),LC99 (L1210 [4]),LC99 (L1210 [5]),RF (L1210 [6]),LC99 (P388 [7]),LC99 (P388 [8]),RF (P388 [9]),khydr [10],khydr [11],khydr [12],khydr [13],khydr [14],khydr [15]
CC1CC(C)(C)NC(CC(OP(=O)(N(CCCl)CCCl)N2CCOCC2)c2ccccc2)O1 (stereo unspecified),111%,100%,100%,38 µM,28 µM,1.4,22 µM,16 µM,1.4,,,,,,
CC1CC(C)(C)NC(CCOP(N)(=O)N(CCCl)CCCl)O1 (stereo unspecified),167%,144%,144%,145 µM,21 µM,6.9,92 µM,19 µM,4.8,,,,,,
CCN(CC)P(N)(=O)OC(CC1NC(C)(C)CC(C)O1)c1ccccc1 (stereo unspecified),,,,>200 µM,>200 µM,,>200 µM,>200 µM,,,,,,,
CC1CC(C)(C)NC(CC(OP(=O)(N(CCCl)CCCl)N(CCCl)CCCl)c2ccccc2)O1 (stereo unspecified),170%,125%,150%,3 µM,2 µM,1.5,2 µM,2 µM,1,,,,,,
CCN(CC)P(=O)(OCCC1NC(C)(C)CC(C)O1)N(CC)CC (stereo unspecified),,,,>200 µM,>200 µM,,>200 µM,>200 µM,,,,,,,
CC[C@H]1NC(C)(C)C[C@@H](C)O1,,,,,,,,,,0.0086 min⁻¹,0.0088 min⁻¹,0.0085 min⁻¹,,,
CC1CC(C)(C)NC(CCOP(=O)(N(CCCl)CCCl)N2CCOCC2)O1 (stereo unspecified),113%,,113%,150 µM,84 µM,1.8,117 µM,56 µM,2.1,,,,,,
C[C@@H]1CC(C)(C)N[C@H](CCc2ccccc2)O1,,,,,,,,,,0.0095 min⁻¹,0.0086 min⁻¹,0.0094 min⁻¹,0.0082 min⁻¹,0.0042 min⁻¹,0.0065 min⁻¹
CC1CC(C)(C)NC(CCOP(=O)(N(CCCl)CCCl)N(CCCl)CCCl)O1 (stereo unspecified),,,,19 µM,7 µM,2.7,10 µM,5 µM,2,,,,,,
CC1CC(C)(C)NC(CC(OP(N)(=O)N(CCCl)CCCl)c2ccccc2)O1 (stereo unspecified),,125%,125%,14 µM,13 µM,1.1,10 µM,7 µM,1.4,,,,,,
